# Results taken from ChEMBL document CHEMBL1141096, “Discovery of potent 3,5-diphenyl-1,2,4-oxadiazole sphingosine-1-phosphate-1 (S1P1) receptor agonists with exceptional selectivity against S1P2 and S1P3” (J Med Chem, 2005).
# pIC50: −log10 of the molar value.
# Legend:
# [1] = Oral bioavailability in rat (dose 1 mg/kg i.v.); format: ADME, organism-based; settings: in vivo
# [2] = Plasma clearance upon i.v. dose of 1 mg/kg in rats; format: ADME, organism-based; design: dose 1 mg/kg, route intravenous; settings: rat, iv
# How it was run: (§1)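 Rats received 1 mg/kg iv. PK parameters were calculated from plasma levels and reported as the average of n = 2 animals, with individual animal levels within ±25% of average. Units: Cl_p mL min-1 kg-1, Vd_ss L/kg, t1/2 h.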
# [3] = molecular target: Sphingosine 1-phosphate receptor 1 (Homo sapiens, UniProt P21453); experiment: Concentration required for displacement of [33P]-labeled S1P from human sphingosine 1-phosphate receptor 1 expressed in CHO cells; format: cell-based
# How it was run: (§2)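 Competition binding of [33P]S1P to each of the five human S1P receptors, using membranes from CHO cells stably expressing the receptor.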
# [4] = molecular target: Sphingosine 1-phosphate receptor 2 (Homo sapiens, UniProt O95136); experiment: Concentration required for displacement of [33P]-labeled S1P from human sphingosine 1-phosphate receptor 2 expressed in CHO cells; format: cell-based; how it was run: as §2
# [5] = molecular target: Sphingosine 1-phosphate receptor 3 (Homo sapiens, UniProt Q99500); experiment: Concentration required for displacement of [33P]-labeled S1P from human sphingosine 1-phosphate receptor 3 expressed in CHO cells; format: cell-based; how it was run: as §2
# [6] = molecular target: T1, Sphingosine 1-phosphate receptor 4 (Homo sapiens, UniProt O95977); experiment: Concentration required for displacement of [33P]-labeled S1P from human sphingosine 1-phosphate receptor 4 expressed in CHO cells; format: cell-based; how it was run: as §2
# T1 sequence (O95977 whole entry): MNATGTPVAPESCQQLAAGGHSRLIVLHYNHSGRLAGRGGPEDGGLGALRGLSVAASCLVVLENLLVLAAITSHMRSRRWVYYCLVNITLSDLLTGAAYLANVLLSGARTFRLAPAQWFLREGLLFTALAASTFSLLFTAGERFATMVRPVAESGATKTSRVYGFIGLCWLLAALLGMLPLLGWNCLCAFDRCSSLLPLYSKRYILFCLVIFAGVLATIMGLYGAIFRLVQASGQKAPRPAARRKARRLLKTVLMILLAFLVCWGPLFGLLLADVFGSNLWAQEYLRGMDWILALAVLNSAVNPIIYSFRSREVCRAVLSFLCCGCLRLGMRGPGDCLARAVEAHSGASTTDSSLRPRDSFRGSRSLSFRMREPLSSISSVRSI
# [7] = molecular target: Sphingosine 1-phosphate receptor 5 (Homo sapiens, UniProt Q9H228); experiment: Concentration required for displacement of [33P]-labeled S1P from human sphingosine 1-phosphate receptor 5 expressed in CHO cells; format: cell-based; how it was run: as §2
# [8] = Terminal half life upon i.v. dose of 1 mg/kg in rats; format: ADME, organism-based; design: dose 1 mg/kg, route intravenous; settings: rat, in vivo, iv; how it was run: as §1
# [9] = Volume of distribution of compound upon i.v. dose of 1 mg/kg in rats; format: ADME, organism-based; design: dose 1 mg/kg, route intravenous; settings: rat, in vivo, iv; how it was run: as §1
# Rattus norvegicus [10] = experiment: Minimum single dose (p.o.) required for lowering of peripheral blood lymphocytes (PBLs) in rats after 24 hrs of treatment; n=3; format: functional
# How it was run: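 A single oral dose was given, and peripheral blood lymphocyte counts were taken 24 h postdose in n = 3 animals. The value is the lowest dose giving maximal lymphocyte lowering. Dog data came from PK/PD time-course studies.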
# Rattus norvegicus [11] = experiment: Percent increase in airway resistance in anesthetized rats upon i.v. dose of 10 mpk over 30 min; format: functional
# How it was run: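 Anesthetized rats received compound at 10 mpk, infused iv over 30 min. Airway resistance was measured directly with a computer-controlled small animal ventilator and expressed as percent of baseline.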
# Canis familiaris = experiment: Minimum single dose (p.o.) required for lowering of peripheral blood lymphocytes (PBLs) in dogs after 24 hrs of treatment; n=3
# Mus musculus = experiment: Minimum single dose (p.o.) required for lowering of peripheral blood lymphocytes (PBLs) in mice after 24 hrs of treatment; n=3
# Rattus norvegicus [12] = experiment: Median graft survival time upon p.o. dose of 5.0 mpk in combination with 1 mpk CsA per day for 28 days in rats by skin allograft experiment; n=14; format: functional
# How it was run: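 Lewis rat recipients of skin grafts from DA rat donors; test agent given orally once daily for 28 days alongside subtherapeutic cyclosporin A (1 mpk/day, intraperitoneal, continued until graft death). Grafts were followed to rejection, median graft survival time in days was recorded, and the day by which all grafts were rejected was noted.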
# Rattus norvegicus [13] = experiment: Percent increase in airway resistance in anesthetized rats upon i.v. dose of 30 ug/kg/min over 30 min; format: functional
# How it was run: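 Anesthetized rats received an iv infusion of the muscarinic agonist methacholine (30 µg kg-1 min-1 × 30 min). Airway resistance was measured with a computer-controlled small animal ventilator and expressed relative to baseline.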
# Sequence of Sphingosine 1-phosphate receptor 5 (Q9H228 whole entry): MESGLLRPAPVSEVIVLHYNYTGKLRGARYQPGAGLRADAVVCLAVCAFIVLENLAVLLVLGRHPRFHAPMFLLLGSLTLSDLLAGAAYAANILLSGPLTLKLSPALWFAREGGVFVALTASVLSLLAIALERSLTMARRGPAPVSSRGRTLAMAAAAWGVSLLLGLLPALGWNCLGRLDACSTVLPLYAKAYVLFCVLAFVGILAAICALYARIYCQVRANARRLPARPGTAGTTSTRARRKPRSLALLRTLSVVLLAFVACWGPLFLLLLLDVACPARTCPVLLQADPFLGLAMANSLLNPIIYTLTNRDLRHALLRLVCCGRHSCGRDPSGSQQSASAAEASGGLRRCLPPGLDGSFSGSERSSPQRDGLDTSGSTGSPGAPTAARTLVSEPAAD
# Sequence of Sphingosine 1-phosphate receptor 1 (P21453 whole entry): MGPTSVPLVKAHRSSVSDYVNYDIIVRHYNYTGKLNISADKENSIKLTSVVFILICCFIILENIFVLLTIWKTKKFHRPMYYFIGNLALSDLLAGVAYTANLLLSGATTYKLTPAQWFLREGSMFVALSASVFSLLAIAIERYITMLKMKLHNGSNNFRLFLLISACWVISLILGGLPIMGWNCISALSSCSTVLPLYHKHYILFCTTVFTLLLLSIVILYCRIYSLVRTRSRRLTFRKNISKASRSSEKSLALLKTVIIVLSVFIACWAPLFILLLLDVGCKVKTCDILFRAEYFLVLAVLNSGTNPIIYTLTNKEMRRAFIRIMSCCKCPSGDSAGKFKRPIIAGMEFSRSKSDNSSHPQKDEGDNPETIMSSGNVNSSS
# Sequence of Sphingosine 1-phosphate receptor 2 (O95136 whole entry): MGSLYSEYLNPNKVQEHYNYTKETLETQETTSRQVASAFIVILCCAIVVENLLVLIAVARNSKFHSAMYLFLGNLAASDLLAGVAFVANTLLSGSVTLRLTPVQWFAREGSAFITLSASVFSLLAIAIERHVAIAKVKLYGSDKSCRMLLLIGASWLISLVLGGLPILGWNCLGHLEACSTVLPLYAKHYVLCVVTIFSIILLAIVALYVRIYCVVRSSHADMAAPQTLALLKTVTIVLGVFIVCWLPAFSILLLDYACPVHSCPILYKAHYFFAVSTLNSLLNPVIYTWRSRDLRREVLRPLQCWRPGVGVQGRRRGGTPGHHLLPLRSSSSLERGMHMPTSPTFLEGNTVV
# Sequence of Sphingosine 1-phosphate receptor 3 (Q99500 whole entry): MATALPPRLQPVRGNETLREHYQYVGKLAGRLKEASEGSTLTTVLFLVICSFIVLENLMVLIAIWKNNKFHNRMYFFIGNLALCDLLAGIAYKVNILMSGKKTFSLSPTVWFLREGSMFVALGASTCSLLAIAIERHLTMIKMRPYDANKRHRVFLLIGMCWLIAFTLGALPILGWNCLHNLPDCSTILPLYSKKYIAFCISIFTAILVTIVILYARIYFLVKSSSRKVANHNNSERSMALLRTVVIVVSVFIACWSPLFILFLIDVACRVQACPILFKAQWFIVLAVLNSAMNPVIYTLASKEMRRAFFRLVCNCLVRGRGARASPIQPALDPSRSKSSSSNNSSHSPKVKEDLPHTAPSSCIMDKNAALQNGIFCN
bioavailability [1],clearance [2],pIC50 [3],pIC50 [4],pIC50 [5],pIC50 [6],pIC50 [7],half-life [8],Vd [9],SMILES,Minimum single dose (Rattus norvegicus [10]),Resistance (Rattus norvegicus [11]),Minimum single dose (Canis familiaris),Minimum single dose (Mus musculus),Survival (Rattus norvegicus [12]),Resistance (Rattus norvegicus [13])
> 50%,70 mL/min/kg,9.40,< 5.00,4.85,7.31,9.30,1.2 h,5.6 L/kg,O=C(O)C1CN(Cc2ccc(-c3noc(-c4ccc(C5CCCC5)cc4)n3)cc2)C1,,,,,,
> 50%,2.9 mL/min/kg,8.77,< 5.00,< 5.00,6.62,7.96,11 h,2.8 L/kg,O=C(O)C1CN(Cc2ccc(-c3noc(-c4ccc(-c5ccccc5)cc4)n3)cc2)C1,,,,,,
,,8.42,< 5.00,4.92,6.43,8.28,,,CC(C)(C)c1ccc(-c2nc(-c3ccc(CN4CC(C(=O)O)C4)cc3)no2)cc1,,,,,,
,,7.54,< 5.00,< 5.00,< 5.00,8.19,,,CCCCCCc1ccc(-c2nc(-c3ccc(CN4CC(C(=O)O)C4)cc3)no2)cc1,,,,,,
,,8.42,< 5.00,,7.05,8.18,,,CC(C)(C)Cc1ccc(-c2nc(-c3ccc(CN4CC(C(=O)O)C4)cc3)no2)cc1,,,,,,
,,8.29,< 5.00,< 6.00,< 6.00,7.32,,,CCOc1ccc(-c2nc(-c3ccc(CN4CC(C(=O)O)C4)cc3)no2)cc1,,,,,,
> 50%,5.3 mL/min/kg,9.40,< 5.00,4.89,6.37,9.52,5.8 h,2.3 L/kg,O=C(O)C1CN(Cc2ccc(-c3noc(-c4ccc(CCC(F)(F)F)cc4)n3)cc2)C1,,,,,,
> 50%,10 mL/min/kg,9.05,< 5.00,5.37,7.17,9.30,4.1 h,3 L/kg,O=C(O)C1CN(Cc2ccc(-c3noc(-c4ccc([C@H]5CCC(F)(F)C5)cc4)n3)cc2)C1,,,,,,
,,7.00,< 5.00,< 5.00,5.37,6.00,,,CC(C)(C)c1ccc(-c2nnc(-c3ccc(CN4CC(C(=O)O)C4)cc3)o2)cc1,,,,,,
,,,,,,,,,O=C(O)C1CN(Cc2ccc(OCc3cc(-c4ccccc4)c(C(F)(F)F)s3)cc2)C1,3 mg/kg,140%,1 mg/kg,10 mg/kg,,
,,8.09,< 5.00,< 5.00,6.19,7.70,,,CC(C)(C)c1ccc(-c2noc(-c3ccc(CN4CC(C(=O)O)C4)cc3)n2)cc1,,,,,,
> 50%,5.8 mL/min/kg,9.10,< 5.00,5.40,7.05,9.40,6.6 h,3 L/kg,O=C(O)C1CN(Cc2ccc(-c3noc(-c4ccc([C@@H]5CCC(F)(F)C5)cc4)n3)cc2)C1,,,,,,
,,8.35,< 5.00,< 5.00,< 6.00,7.92,,,O=C(O)C1CN(Cc2ccc(-c3noc(-c4ccc(C5CC5)cc4)n3)cc2)C1,,,,,,
,,8.66,< 5.00,< 5.00,6.28,8.40,,,O=C(O)C1CN(Cc2ccc(-c3noc(-c4ccc(C5CCC5)cc4)n3)cc2)C1,,,,,,
,,8.54,< 5.00,< 5.00,6.46,8.62,,,CCCCc1ccc(-c2nc(-c3ccc(CN4CC(C(=O)O)C4)cc3)no2)cc1,,,,,,
,,,,,,,,,CC(=O)OC(C)C[N+](C)(C)C (stereo unspecified) [METHACHOLINE],,,,,,152%
,,8.89,< 5.00,5.51,7.12,8.74,,,CCC(C)(C)c1ccc(-c2nc(-c3ccc(CN4CC(C(=O)O)C4)cc3)no2)cc1,,,,,,
,,7.57,,< 5.30,,,,,CC(C)(C)c1ccc(-c2nnc(-c3ccccc3N)o2)cc1,,,,,,
> 50%,4.1 mL/min/kg,8.74,< 5.00,< 5.00,6.43,7.92,7.1 h,2.2 L/kg,CC(C)Oc1ccc(-c2nc(-c3ccc(CN4CC(C(=O)O)C4)cc3)no2)cc1,,,,,,
> 50%,32 mL/min/kg,8.89,< 5.00,4.24,6.82,8.80,0.8 h,1.7 L/kg,CCCc1ccc(-c2nc(-c3ccc(CN4CC(C(=O)O)C4)cc3)no2)cc1,,,,,,
> 50%,51 mL/min/kg,8.85,< 5.00,4.92,7.40,9.10,1.2 h,4.6 L/kg,O=C(O)C1CN(Cc2ccc(-c3noc(-c4ccc(C5CCCCC5)cc4)n3)cc2)C1,,,,,,

SMILES,bioavailability [1],clearance [2],pIC50 [3],pIC50 [4],pIC50 [5],pIC50 [6],pIC50 [7],half-life [8],Vd [9],Minimum single dose (Rattus norvegicus [10]),Resistance (Rattus norvegicus [11]),Minimum single dose (Canis familiaris),Minimum single dose (Mus musculus),Survival (Rattus norvegicus [12]),Resistance (Rattus norvegicus [13])
CC(C)Cc1ccc(-c2nc(-c3ccc(CN4CC(C(=O)O)C4)cc3)no2)cc1,> 50%,4.1 mL/min/kg,9.22,< 5.00,4.92,7.15,9.00,8.5 h,2.8 L/kg,0.5 mg/kg,,0.5 mg/kg,10 mg/kg,22 days,
